Results taken from paper PMC4838516 (ChemMedChem, 2016).
Read-outs that look alike come from different tables or passages of the source.

Experiments:
KSHV Pr = KSHV Pr (Human herpesvirus 8 type P, UniProt Q2HRB6); experiment: Dose-response kinetic assay of KSHV Pr with fluorogenic P6R substrate; format: biochemical; conditions: read-out: KSHV Pr IC50
Outline: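 Manual kinetic dose-response assay on KSHV Pr with the P6R substrate Ac-Pro-Val-Tyr-tBG-Leu-Gln-Ala-(rhodamine110)-dPro, read in a plate reader at ex/em 485/530 nm. IC50 was taken from dose-response curves of enzymatic activity; reported values are means.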

HCMV Pr = HCMV Pr (Human cytomegalovirus, UniProt P16753); experiment: Dose-response kinetic assay of HCMV Pr with ACC tetrapeptide substrate; format: biochemical; conditions: read-out: HCMV Pr IC50; --- = No quantifiable inhibition
Outline: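 Manual kinetic fluorescence assay on HCMV Pr using the tetrapeptide Ac-tBG-tBG-Asn(NMe2)-Ala carrying an ACC fluorophore, with ex/em 380/460 nm. Activity was followed over a dilution series of test compound to determine the IC50.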

KSHV Pr, sequence (Q2HRB6 1-230): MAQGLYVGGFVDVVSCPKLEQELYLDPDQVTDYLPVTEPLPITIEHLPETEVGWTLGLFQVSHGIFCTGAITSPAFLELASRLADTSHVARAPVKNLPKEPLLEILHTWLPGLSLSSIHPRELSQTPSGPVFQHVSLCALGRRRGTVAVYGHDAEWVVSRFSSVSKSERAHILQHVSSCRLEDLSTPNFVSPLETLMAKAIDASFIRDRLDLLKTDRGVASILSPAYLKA
HCMV Pr, sequence (P16753 1-256): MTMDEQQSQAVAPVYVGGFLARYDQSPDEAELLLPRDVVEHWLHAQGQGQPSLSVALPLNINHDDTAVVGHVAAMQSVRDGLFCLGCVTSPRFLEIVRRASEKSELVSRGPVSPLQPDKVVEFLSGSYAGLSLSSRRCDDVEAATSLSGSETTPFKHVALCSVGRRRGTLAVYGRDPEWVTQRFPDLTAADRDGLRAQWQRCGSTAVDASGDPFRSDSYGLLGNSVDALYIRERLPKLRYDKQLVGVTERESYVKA

IC50 (KSHV Pr): > 1000 µM | IC50 (KSHV Pr; P6R rhodamine110 substrate): > 500 µM | IC50 (HCMV Pr): > 500 µM
Compound: Nc1nc(-c2ccccc2)cs1 [Fragment 20]
